{"source": "ChEMBL document CHEMBL1144197", "about": "“Synthesis of 5-(1-H or 1-alkyl-5-oxopyrrolidin-3-yl)-8-hydroxy-[1,6]-naphthyridine-7-carboxamide inhibitors of HIV-1 integrase” (Bioorg Med Chem Lett, 2008)", "key": {"[1]": {"assay": "Half life in rat at 2 mg/kg, iv", "type": "ADME, organism-based", "design": "dose 2 mg/kg, route intravenous", "settings": "in vivo", "method_in_brief": "(§1)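 Intravenous dosing in DMSO at 2 mg/kg.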"}, "[2]": {"assay": "Clearance in rat at 2 mg/kg, iv", "type": "ADME, organism-based", "design": "dose 2 mg/kg, route intravenous", "settings": "in vivo", "method_in_brief": "as §1"}, "[3]": {"assay": "Oral bioavailability in rat at 10 mg/kg", "type": "ADME, organism-based", "settings": "in vivo", "method_in_brief": "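Oral dosing in 1% methylcellulose at 10 mg/kg.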"}, "[4]": {"molecular_target": "Human immunodeficiency virus type 1 integrase (Human immunodeficiency virus 1, UniProt Q7ZJM1)", "sequence (Q7ZJM1 whole entry)": "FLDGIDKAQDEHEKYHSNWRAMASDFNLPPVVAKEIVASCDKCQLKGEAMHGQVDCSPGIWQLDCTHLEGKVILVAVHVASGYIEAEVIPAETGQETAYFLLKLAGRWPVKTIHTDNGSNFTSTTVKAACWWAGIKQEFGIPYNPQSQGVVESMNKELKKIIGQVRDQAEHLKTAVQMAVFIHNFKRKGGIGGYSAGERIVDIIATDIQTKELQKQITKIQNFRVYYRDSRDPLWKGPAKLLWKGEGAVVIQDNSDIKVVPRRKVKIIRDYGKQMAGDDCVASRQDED", "assay": "Inhibition of recombinant HIV1 integrase strand transfer activity using immobilized DNA substrate", "method_in_brief": "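Recombinant HIV integrase (100 nM) preassembled on immobilized oligonucleotides, with 0.5 nM DNA, in a strand transfer read-out. Values are means of at least two experiments. The lower limit of accuracy is about 5 nM, with SD approximately twofold.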"}, "[5]": {"test_system": "Human immunodeficiency virus 1", "assay": "Antiviral activity against HIV1 3b in human MT4 cells assessed as decrease in HIV1 p24 core antigen in presence of 10% fetal bovine serum", "type": "functional", "method_in_brief": "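HIV-1 IIIb replication in MT-4 human T-lymphoid cells, cultured with 10% FBS across increasing inhibitor concentrations. Read-out is the decrease in p24 core antigen. IC95 is the concentration giving 95% inhibition of viral growth relative to control.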"}, "[6]": {"test_system": "Human immunodeficiency virus 1", "assay": "Antiviral activity against HIV1 3b in human MT4 cells assessed as decrease in HIV1 p24 core antigen in presence of 50% normal human serum"}, "[7]": {"assay": "Protein binding in human plasma at pH 7.4", "type": "ADME, cell-free", "settings": "read-out: PPB (converted)", "method_in_brief": "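Binding to human plasma (primarily albumin) measured by HPLC with UV detection, in pH 7.4 buffer at room temperature. Each value is the average of three determinations.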"}, "[8]": {"assay": "Partition coefficient, log P at pH 7.4", "type": "physicochemical", "settings": "octanol/water", "method_in_brief": "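A methanol solution of compound is partitioned between octanol and pH 7.4 KH2PO4/NaOH aqueous buffer, and both layers are quantified by HPLC-UV. Log P = log[(octanol area × octanol dilution)/(buffer area × buffer dilution)].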"}}}
{"smiles": "CN1CC(c2nc(C(=O)NCc3ccc(F)cc3)c([O-])c3ncccc23)CC1=O.[Na+]", "note": "(stereo not given)", "values": [{"measurement": "half-life", "setting": "[1]", "value": 1.3, "unit": "h"}, {"measurement": "clearance", "setting": "[2]", "value": 2.5, "unit": "mL/min/kg"}, {"measurement": "bioavailability", "setting": "[3]", "value": 65, "unit": "%"}]}
{"smiles": "O=C1CC(c2nc(C(=O)NCc3ccc(F)cc3)c(O)c3ncccc23)CN1", "note": "(stereo not given)", "values": [{"measurement": "IC50", "setting": "[4]", "value": 24, "unit": "nM"}, {"measurement": "IC95", "setting": "[5]", "value": 42, "unit": "nM"}, {"measurement": "Antiviral potency (p24 reduction)", "setting": "[6]", "value": 83, "unit": "nM"}]}
{"smiles": "CN1CC(c2nc(C(=O)NCc3ccc(F)cc3)c(O)c3ncccc23)CC1=O", "note": "(stereo not given)", "values": [{"measurement": "fraction unbound", "setting": "[7]", "value": 0.012}, {"measurement": "IC50", "setting": "[4]", "value": 20, "unit": "nM"}, {"measurement": "logD", "setting": "[8]", "value": 2.3}, {"measurement": "IC95", "setting": "[5]", "value": 31, "unit": "nM"}, {"measurement": "Antiviral potency (p24 reduction)", "setting": "[6]", "value": 125, "unit": "nM"}]}
{"smiles": "CN(C)C(=O)CN1CC(c2nc(C(=O)NCc3ccc(F)cc3)c([O-])c3ncccc23)CC1=O.[Na+]", "note": "(stereo not given)", "values": [{"measurement": "half-life", "setting": "[1]", "value": 3.4, "unit": "h"}, {"measurement": "clearance", "setting": "[2]", "value": 23.4, "unit": "mL/min/kg"}, {"measurement": "bioavailability", "setting": "[3]", "value": 5, "unit": "%"}]}
{"smiles": "CC(C)N1CC(c2nc(C(=O)NCc3ccc(F)cc3)c(O)c3ncccc23)CC1=O", "note": "(stereo not given)", "values": [{"measurement": "fraction unbound", "setting": "[7]", "value": 0.022}, {"measurement": "IC50", "setting": "[4]", "value": 40, "unit": "nM"}, {"measurement": "logD", "setting": "[8]", "value": 2.7}, {"measurement": "IC95", "setting": "[5]", "value": 31, "unit": "nM"}, {"measurement": "Antiviral potency (p24 reduction)", "setting": "[6]", "value": 125, "unit": "nM"}]}
{"smiles": "CCN1CC(c2nc(C(=O)NCc3ccc(F)cc3)c(O)c3ncccc23)CC1=O", "note": "(stereo not given)", "values": [{"measurement": "fraction unbound", "setting": "[7]", "value": 0.011}, {"measurement": "IC50", "setting": "[4]", "value": 14, "unit": "nM"}, {"measurement": "logD", "setting": "[8]", "value": 2.7}, {"measurement": "IC95", "setting": "[5]", "value": 16, "unit": "nM"}, {"measurement": "Antiviral potency (p24 reduction)", "setting": "[6]", "value": 125, "unit": "nM"}]}
{"smiles": "CN1CC(c2nc(C(=O)NCc3ccc(F)cc3S(C)(=O)=O)c(O)c3ncccc23)CC1=O", "note": "(stereo not given)", "values": [{"measurement": "fraction unbound", "setting": "[7]", "value": 0.03}, {"measurement": "half-life", "setting": "[1]", "value": 0.67, "unit": "h"}, {"measurement": "IC50", "setting": "[4]", "value": 123, "unit": "nM"}, {"measurement": "logD", "setting": "[8]", "value": 1.6}, {"measurement": "IC95", "setting": "[5]", "value": 31, "unit": "nM"}, {"measurement": "Antiviral potency (p24 reduction)", "setting": "[6]", "value": 63, "unit": "nM"}, {"measurement": "clearance", "setting": "[2]", "value": 17.2, "unit": "mL/min/kg"}, {"measurement": "bioavailability", "setting": "[3]", "value": 4, "unit": "%"}]}
{"smiles": "CCN1CC(c2nc(C(=O)NCc3ccc(F)cc3S(C)(=O)=O)c(O)c3ncccc23)CC1=O", "note": "(stereo not given)", "values": [{"measurement": "fraction unbound", "setting": "[7]", "value": 0.04}, {"measurement": "IC50", "setting": "[4]", "value": 26, "unit": "nM"}, {"measurement": "logD", "setting": "[8]", "value": 1.9}, {"measurement": "IC95", "setting": "[5]", "value": 38, "unit": "nM"}, {"measurement": "Antiviral potency (p24 reduction)", "setting": "[6]", "value": 81, "unit": "nM"}]}
{"smiles": "O=C(NCc1ccc(F)cc1)c1ncc2cccnc2c1O", "values": [{"measurement": "fraction unbound", "setting": "[7]", "value": 0.008}, {"measurement": "IC95", "setting": "[5]", "value": 1250, "unit": "nM"}, {"measurement": "Antiviral potency (p24 reduction)", "setting": "[6]", "value": 5000, "unit": "nM"}]}
{"smiles": "CN(C)C(=O)CN1CC(c2nc(C(=O)NCc3ccc(F)cc3)c(O)c3ncccc23)CC1=O", "note": "(stereo not given)", "values": [{"measurement": "fraction unbound", "setting": "[7]", "value": 0.052}, {"measurement": "IC50", "setting": "[4]", "value": 33, "unit": "nM"}, {"measurement": "logD", "setting": "[8]", "value": 1.8}, {"measurement": "IC95", "setting": "[5]", "value": 31, "unit": "nM"}, {"measurement": "Antiviral potency (p24 reduction)", "setting": "[6]", "value": 63, "unit": "nM"}]}
